Assay outcomes as filed in PubChem.
Shown are actives, neighbours in structure and some others; about 3.5% of the full set was active somewhere.
RGS4 act: RGS4 potentiation or activation | HEK293 M3R/inducible RGS4, carbachol calcium flux Fluo4; active compounds read low | B-score at 10 µM | 310,000 tested, 0.92% active | AID 463111;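 active means B-score of the integrated calcium signal more than 4 SD below the library mean, with starting fluorescence not abnormally high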;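 further: negative B-score means reduced calcium response which marks RGS4 activation or potentiation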
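Material: M3R-expressing HEK293 line, RGS4 induced by doxycycline | Schedule: Overnight RGS4 induction, 30 min dye load 37 °C, 20 min compound RT | Measured by: Fluo4 fluorescence kinetic imaging of calcium | Read-out: Integrated calcium ratio converted to B score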
MrgX1 ag: activates human MrgX1 receptor signaling | B-score at 10 µM | Q96LB2 | 310,000 tested, 0.44% active | MrgX1-HEK293 cells, Fluo-4 calcium fluorescence, agonist mode; active compounds read high | AID 588627;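 active means calcium response B-score plate-corrected fluorescence ratio at least 3 library SD, with starting fluorescence B-score inside 5 SD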
Target sequence (Q96LB2 whole entry, looked up): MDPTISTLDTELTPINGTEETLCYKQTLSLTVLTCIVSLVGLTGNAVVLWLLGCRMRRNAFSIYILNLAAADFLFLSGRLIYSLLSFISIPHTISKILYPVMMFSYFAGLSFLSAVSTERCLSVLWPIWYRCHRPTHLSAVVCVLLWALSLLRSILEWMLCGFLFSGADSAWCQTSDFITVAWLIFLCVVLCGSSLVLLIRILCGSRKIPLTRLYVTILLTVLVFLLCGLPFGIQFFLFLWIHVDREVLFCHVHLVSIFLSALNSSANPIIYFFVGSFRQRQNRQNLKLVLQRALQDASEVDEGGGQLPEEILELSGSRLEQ
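Material: MrgX1-expressing HEK293 cells; input: 15,000 cells per well; doses: test compound given as first of three sequential additions; schedule: overnight plating before 1 h dye loading; technique: Fluo-4 NW calcium-flux fluorescence, kinetic read; evaluation: baseline-normalised fluorescence change ratio, B-scored; control set: plate-wise positive and negative controls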
MrgX1 antagonist: human MrgX1 receptor antagonism, primary screen; Q96LB2; MRGX1-HEK293 calcium flux, Fluo-4, BAM8-22 antagonism; active compounds read low; B-score at 10 µM; 310,000 tested, 1.3% active; AID 588676;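 active means calcium-response B-score plate-corrected more than 3 library SD below zero, starting fluorescence within 5 deviations, no agonist response on first addition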;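 further: peak minus trough fluorescence over baseline after final BAM8-22 challenge near maximal dose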
RGS4 block: inhibitors of human RGS4; P49798; HEK293 M3R/RGS4 inducible, Fluo-4 calcium flux; active compounds read high; triggered by carbachol at its EC20; B-score at 10 µM; 310,000 tested, 0.45% active; AID 463165;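 active means B-score, a plate-corrected calcium signal, over three deviations above library mean, with baseline fluorescence within five deviations of library mean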;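 further: RGS4 expression induced by doxycycline in cells with stable M3 receptor; B-score is computed from the integrated fluorescence ratio over baseline after carbachol; higher B-score means a larger calcium signal and so more RGS4 inhibition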
Target sequence (P49798 whole entry, looked up): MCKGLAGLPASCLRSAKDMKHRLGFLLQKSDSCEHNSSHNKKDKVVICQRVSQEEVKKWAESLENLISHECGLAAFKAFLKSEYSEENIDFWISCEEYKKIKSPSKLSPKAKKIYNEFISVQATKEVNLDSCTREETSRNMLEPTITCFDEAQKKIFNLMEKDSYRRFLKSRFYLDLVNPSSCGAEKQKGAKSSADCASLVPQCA
MrgX1 allo act: human MrgX1 positive allosteric modulation, primary screen; AID 588675; B-score at 10 µM; 310,000 tested, 0.63% active; MrgX1-HEK293, Fluo-4 calcium flux, FDSS; active compounds read high;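 active means plate-corrected calcium response at least 3 library SD above typical, normal starting fluorescence, not activating the receptor alone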;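 further: compound read alongside a low EC10 to EC30 dose of BAM8-22 agonist; peak minus trough fluorescence over baseline measured at the second addition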
* hit, by the source's call; i = inactive; x = no result given.

SMILES	RGS4 act	MrgX1 ag	MrgX1 antagonist	RGS4 block	MrgX1 allo act
COc1ccccc1-c1cn[nH]c1-c1ccc(OCC(=O)NN)cc1O	i	i	i	i	i
COc1ccc(NC(=O)c2ccc(-c3ccc([N+](=O)[O-])cc3)o2)cc1OC	i	i	-5.27*	i	i
CC1=CN2C(=N)/C(=C/c3ccc(C)o3)C(=O)N=C2S1	i	i	i	i	15.3*
Nc1ccc(N=Nc2ccccc2)c2cccnc12	i	i	i	4.96*	i
O=C(NNS(=O)(=O)c1ccc(F)cc1)C1CCN(Cc2cccc(F)c2)CC1	-7.28*	i	i	i	i
O=C(NCCCN1CCOCC1)C(=O)N/N=C/c1c2ccccc2cc2ccccc12	-9.24*	i	i	i	i
CCN(CC(=O)Nc1c(F)cccc1F)C(=O)c1ccc(N2CCCCC2)c([N+](=O)[O-])c1	i	i	-4.64*	i	i
Cc1ccc(C(c2sc3nc(C)nn3c2O)N2CCN(c3ccccc3F)CC2)cc1 (configuration not stated)	i	i	-5.18*	i	i
Cc1cc(C)nc(SCSc2nc(C)cc(C)n2)n1	i	x	x	i	x
CCn1c(SCC(=O)c2ccc(Br)cc2)nnc1C(C)NC(=O)Cc1ccc(OC)cc1 (configuration not stated)	i	i	i	i	i
O=C(O)c1cc(-c2ccc(-c3c(-c4ccc5c(c4)OCO5)noc3-c3ccsc3)cc2)nc2ccccc12	-10.6*	i	i	i	i
CCCNC(=O)c1ccc2c(c1)nc(C)n2-c1cccc(Cl)c1	-7.55*	i	i	i	i
CCOC(=O)N1CCN(Cc2nnc(-c3ccccc3C)o2)CC1	i	i	i	i	i
O=[N+]([O-])c1ccc(/C=C/C2=NN(c3ccccc3)C(c3ccco3)C2)cc1 (configuration not stated)	x	i	i	x	9.68*
CCOC(=O)c1[nH]c2ccc(OC)cc2c1NC(=O)C(C)N1CCSCC1 (configuration not stated)	i	x	x	i	x
Cc1ccccc1OCCNc1cc(N2CCN(CCO)CC2)ccc1[N+](=O)[O-]	i	i	i	i	i
C/C(=N\NC(=O)C1CC1)c1ccc(Cl)c(Cl)c1	i	i	i	i	i
O=[N+]([O-])c1ccc(-c2ccc(/C=N/Nc3nc(N4CCCC4)nc(N4CCCC4)n3)o2)cc1	i	34.2*	i	i	i
COc1ccc(Cl)cc1NC(=O)CSc1ncnc2c1oc1ccccc12	i	i	i	i	i
Cc1ccc(S(=O)(=O)N2CCN(C(=O)COC(=O)C3CCC3)CC2)c(C)c1	i	i	i	i	i
Cc1ccc(C)c(N(C(=O)CCC(=O)Nc2cc(C)on2)C(C(=O)NC2CCCC2)c2ccco2)c1 (configuration not stated)	i	i	i	i	i
O=C(NC(=S)NC1CC1)c1cccnc1	i	i	-4.67*	i	i
CC/C(=N\N=C1\SC(C)C(=O)N1Cc1ccco1)c1ccccc1 (configuration not stated)	i	i	i	i	12.1*
CC(=O)Oc1ccc(C(=O)O)cc1OC(C)=O	i	i	i	i	i
O=C(NCCc1ccccc1)c1ccc2c(=O)[nH]c3c(C(=O)NCC4CCCO4)sc(=S)n3c2c1 (configuration not stated)	i	i	i	i	i
SMILES	RGS4 act	MrgX1 ag	MrgX1 antagonist	RGS4 block	MrgX1 allo act
CCSc1nc2c(c(=O)[nH]c(=O)n2C)n1CC(O)COc1ccccc1C (configuration not stated)	i	i	i	i	i
Cc1nonc1C(=O)N/N=C/c1cc2c(cc1Br)OCO2	i	i	-5.03*	i	i
O=C(CCC1CCCC1)NCc1cccs1	i	i	i	i	i
COc1ccc(Cl)cc1NC(=O)CN(C)C(=O)c1ccc(N2CCCCCC2)c([N+](=O)[O-])c1	i	i	-6.58*	i	i
COc1ccc(C(=O)Nc2cc(=O)n(C)c(=O)n2C)cc1OC	i	i	i	i	i
Cc1ncoc1C(=O)Nc1ncc([N+](=O)[O-])s1	i	i	i	i	i
COc1ccc(-c2csc(NC(=O)C3CCCO3)n2)cc1 (configuration not stated)	-7.02*	i	i	i	i
C/C(=C/CCC(C)C1CCC2(C)C3CCC4C(C)(C)C(=O)CCC4(C)C3=CCC12C)C(=O)O (configuration not stated)	-7.76*	x	x	i	x
CC(NCc1cccn1C)c1ccccc1 (configuration not stated)	i	i	i	i	i
COc1ccc(CCN(Cc2cc3cc(C)cc(C)c3nc2Cl)C(=O)C2CC2)cc1	-7.15*	i	i	i	i
Cc1ccc(C(=O)Nc2nnc(S(=O)(=O)N3CCC(C)CC3)s2)cc1	i	i	-6.36*	i	i
CC(C)(C)S(=O)(=O)c1cnc(N2CCOCC2)nc1N	i	i	i	i	i
COC(CNC(=O)CCc1c(C)nc2c(c(C)nn2-c2ccc(C)cc2)c1C)OC	i	i	i	i	i
Cc1cc(C)nc(OC(=O)c2c(Cl)cc(Cl)cc2Cl)n1	i	i	i	i	i
Cc1cc(NC(=O)CSc2ccc(-c3ccc4c(c3)OCO4)nn2)no1	i	i	i	i	i
CCOC(=O)c1ccc(NC(=O)c2ccccc2[N+](=O)[O-])cc1	i	i	i	i	i
CC(NC(=O)Cn1cc(C(F)(F)F)ccc1=O)c1ccc(F)cc1 (configuration not stated)	i	i	i	i	6.91*
Cc1ccc(C(c2sc3nc(C)nn3c2O)N2CCN(CCO)CC2)cc1 (configuration not stated)	i	i	i	i	i
O=C(NCCc1cccc(F)c1)C1CCN(S(=O)(=O)c2ccccc2)CC1	i	i	i	i	i
Oc1ccc(/C=N/n2c(COc3ccccc3)n[nH]c2=S)c(O)c1	i	i	i	i	i
CCN(CC)S(=O)(=O)c1ccc(C2=NOC3(C2)N(C)c2ccccc2C3(C)C)cc1 (configuration not stated)	-8.42*	i	i	i	i
COc1ccccc1NC(=O)C(CC=C(Cl)Cl)C(C)=O (configuration not stated)	i	i	i	i	i
Cc1cccc(C)c1Nc1nnc(SCc2cc([N+](=O)[O-])cc3c2OCOC3)s1	i	i	i	i	i
CCCN1C(=O)/C(=C/c2ccc(N3CCOCC3)cc2)NC1=S	i	i	-6.08*	i	i
Cc1ccc2c(c1)N(C)/C(=C/c1cccc[n+]1C)S2	-7.27*	i	-7.16*	i	i
CCCCN(C(=O)COC(=O)COc1c(C)cc(C)cc1C)c1c(N)n(CCC)c(=O)[nH]c1=O	i	i	-8.25*	i	i
O=S(=O)(c1ccc(Br)cc1)N1CCCN(Cc2ccccc2F)CC1	-7.37*	i	i	i	i
Oc1ccc(NC(=S)N=Nc2c(O)[nH]c3ccc(Br)cc23)cc1	i	x	x	i	x
CC(C)C(O)(C#CCN1CCCC1)c1ccccc1 (configuration not stated)	-7.45*	i	i	i	i
